Activity calls are given as the source filed them. No cut-off for these calls is given here.

This note sets out measurements from ChEMBL document CHEMBL4342528, “Discovery of a First-in-Class Protein Arginine Methyltransferase 6 (PRMT6) Covalent Inhibitor” (J Med Chem, 2020).

For data set [1], the target named is Protein arginine N-methyltransferase 6 (Homo sapiens, UniProt Q96LA8). Nature of the data set: Inhibition of human PRMT6 assessed as Kinact/Ki ratio pre-incubated for 1 to 30 mins using [3H]SAM as donor and [3H]methylated biotin-labeled peptide as substrate by scintillation proximity assay.
The target in data set [2] is T1, Protein arginine N-methyltransferase 3 (Homo sapiens, UniProt O60678). As to the kind of experiment: Inhibition of human PRMT3 using [3H]SAM as donor and [3H]methylated biotin-labeled peptide as substrate by scintillation proximity assay. The procedure, abridged:
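Compound titrated into the reaction; 1 h enzyme–compound preincubation stated for PRMT6. Methylated peptide captured on streptavidin/scintillant-coated plates and counted (cpm). IC50 from concentration–response, triplicate, mean ± SD.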
(In general: SPA uses beads or plates that emit light when radiolabelled molecules are held near them.)
Target sequence in this assay (O60678 whole entry): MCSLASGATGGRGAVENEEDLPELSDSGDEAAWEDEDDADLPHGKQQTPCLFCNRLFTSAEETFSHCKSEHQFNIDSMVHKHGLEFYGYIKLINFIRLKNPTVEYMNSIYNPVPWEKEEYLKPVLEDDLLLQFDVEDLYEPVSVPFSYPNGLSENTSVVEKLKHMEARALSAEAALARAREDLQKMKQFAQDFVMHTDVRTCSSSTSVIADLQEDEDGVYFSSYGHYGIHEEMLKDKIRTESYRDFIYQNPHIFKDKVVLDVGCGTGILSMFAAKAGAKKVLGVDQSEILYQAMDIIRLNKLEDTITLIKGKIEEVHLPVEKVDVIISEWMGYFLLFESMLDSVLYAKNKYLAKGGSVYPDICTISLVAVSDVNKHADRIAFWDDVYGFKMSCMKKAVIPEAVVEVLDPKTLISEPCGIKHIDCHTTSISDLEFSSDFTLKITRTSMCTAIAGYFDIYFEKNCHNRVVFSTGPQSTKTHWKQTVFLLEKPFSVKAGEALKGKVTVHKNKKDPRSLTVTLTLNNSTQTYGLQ

Data set [3] relates to HEK-293T. Nature of the data set: Toxicity in HEK293T cells assessed as reduction in cell viability up to 20 uM incubated for 3 days by CCK8 assay. The format is cell-based. As to conditions: human, 72 h. A digest of the protocol: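 Cells seeded 1×10^4 per well in triplicate, treated after 24 h with serial dilutions from 20 μM for 3 days; CCK-8 (WST-8) added, 4 h at 37 °C, absorbance at 450 nm; mean ± SD of three replicate experiments.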

Data set [4] concerns the target T1, Protein arginine N-methyltransferase 3. Nature of the data set: Inhibition of PRMT3 (unknown origin) assessed as reduction in incorporation of [3H]-labeled methyl group into biotinylated substrate using [3H-SAM] at 10 uM incubated for 1 hr by scintillation proximity assay. A digest of the protocol: (§1)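 Panel of 33 methyltransferases (22 PKMTs, 3 DNMTs, 8 PRMTs), each tested at 10 and 50 μM compound. Activity was read as ³H-methyl transfer from ³H-SAM in a radiometric assay done as previously described.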
Target sequence in this assay (O60678 2-531 limits assumed): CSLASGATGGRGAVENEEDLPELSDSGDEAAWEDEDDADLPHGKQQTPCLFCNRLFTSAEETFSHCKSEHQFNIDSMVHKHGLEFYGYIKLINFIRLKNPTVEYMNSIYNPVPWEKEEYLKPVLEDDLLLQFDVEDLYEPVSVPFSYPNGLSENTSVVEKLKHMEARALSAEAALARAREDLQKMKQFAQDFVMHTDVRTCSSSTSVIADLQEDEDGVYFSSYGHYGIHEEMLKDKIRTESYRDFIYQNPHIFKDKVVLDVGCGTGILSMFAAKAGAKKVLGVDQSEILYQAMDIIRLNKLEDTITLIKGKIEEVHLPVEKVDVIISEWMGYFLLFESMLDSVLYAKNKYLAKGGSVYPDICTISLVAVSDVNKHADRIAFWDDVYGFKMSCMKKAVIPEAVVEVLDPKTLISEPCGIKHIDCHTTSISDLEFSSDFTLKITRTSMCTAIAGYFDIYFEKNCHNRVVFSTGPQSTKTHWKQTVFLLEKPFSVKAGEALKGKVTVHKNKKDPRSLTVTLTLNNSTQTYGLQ

The target in data set [5] is T2, Histone-arginine methyltransferase CARM1 (Homo sapiens) (UniProt Q86X55).
T2 sequence (whole entry): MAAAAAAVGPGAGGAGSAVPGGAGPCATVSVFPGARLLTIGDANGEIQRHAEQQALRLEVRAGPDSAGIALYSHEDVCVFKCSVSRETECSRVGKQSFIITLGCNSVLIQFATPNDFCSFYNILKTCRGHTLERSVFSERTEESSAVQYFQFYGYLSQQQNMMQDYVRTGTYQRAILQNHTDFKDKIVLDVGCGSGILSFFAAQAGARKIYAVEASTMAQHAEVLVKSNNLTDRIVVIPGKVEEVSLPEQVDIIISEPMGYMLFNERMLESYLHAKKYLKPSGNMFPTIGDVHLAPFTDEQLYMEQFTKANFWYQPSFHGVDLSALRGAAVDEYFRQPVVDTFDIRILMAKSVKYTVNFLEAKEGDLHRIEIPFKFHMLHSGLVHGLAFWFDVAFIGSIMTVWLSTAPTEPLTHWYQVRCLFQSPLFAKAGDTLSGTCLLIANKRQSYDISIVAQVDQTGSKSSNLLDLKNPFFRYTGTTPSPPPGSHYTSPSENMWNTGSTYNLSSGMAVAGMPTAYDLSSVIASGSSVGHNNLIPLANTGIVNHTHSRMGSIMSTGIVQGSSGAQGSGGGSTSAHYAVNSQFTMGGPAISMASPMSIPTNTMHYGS
Nature of the data set: Inhibition of PRMT4 (unknown origin) assessed as reduction in incorporation of [3H]-labeled methyl group into biotinylated substrate using [3H-SAM] at 10 uM incubated for 1 hr by scintillation proximity assay. The procedure, abridged: as §1

The target of data set [6] is Histone-lysine N-methyltransferase EZH2 (Homo sapiens) (UniProt Q15910). Nature of the data set: Inhibition of PRC2 (unknown origin) assessed as reduction in incorporation of [3H]-labeled methyl group into biotinylated substrate using [3H-SAM] at 10 uM incubated for 1 hr by scintillation proximity assay. The procedure, abridged:
as §1

Sequence of Histone-lysine N-methyltransferase EZH2 (Homo sapiens) (Q15910 whole entry, looked up): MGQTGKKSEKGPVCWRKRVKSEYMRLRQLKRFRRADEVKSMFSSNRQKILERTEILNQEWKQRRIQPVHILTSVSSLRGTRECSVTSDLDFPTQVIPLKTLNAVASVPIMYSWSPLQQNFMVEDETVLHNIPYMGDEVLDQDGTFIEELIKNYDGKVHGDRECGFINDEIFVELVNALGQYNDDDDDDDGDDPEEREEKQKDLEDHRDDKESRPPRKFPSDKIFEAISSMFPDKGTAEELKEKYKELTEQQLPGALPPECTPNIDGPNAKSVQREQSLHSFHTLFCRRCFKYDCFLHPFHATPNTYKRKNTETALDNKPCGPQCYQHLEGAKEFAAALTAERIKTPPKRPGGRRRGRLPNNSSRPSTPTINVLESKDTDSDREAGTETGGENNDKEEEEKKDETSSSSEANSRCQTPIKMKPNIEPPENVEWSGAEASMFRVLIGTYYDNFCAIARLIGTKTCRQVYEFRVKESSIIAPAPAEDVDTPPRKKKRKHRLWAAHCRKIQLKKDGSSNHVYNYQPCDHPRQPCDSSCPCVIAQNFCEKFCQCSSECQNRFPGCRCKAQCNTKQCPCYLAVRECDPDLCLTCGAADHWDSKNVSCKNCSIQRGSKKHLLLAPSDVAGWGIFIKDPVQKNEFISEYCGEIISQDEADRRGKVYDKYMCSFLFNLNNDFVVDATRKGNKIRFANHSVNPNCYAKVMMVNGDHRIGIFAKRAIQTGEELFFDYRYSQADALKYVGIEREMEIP
Sequence of Protein arginine N-methyltransferase 6 (Q96LA8 whole entry, looked up): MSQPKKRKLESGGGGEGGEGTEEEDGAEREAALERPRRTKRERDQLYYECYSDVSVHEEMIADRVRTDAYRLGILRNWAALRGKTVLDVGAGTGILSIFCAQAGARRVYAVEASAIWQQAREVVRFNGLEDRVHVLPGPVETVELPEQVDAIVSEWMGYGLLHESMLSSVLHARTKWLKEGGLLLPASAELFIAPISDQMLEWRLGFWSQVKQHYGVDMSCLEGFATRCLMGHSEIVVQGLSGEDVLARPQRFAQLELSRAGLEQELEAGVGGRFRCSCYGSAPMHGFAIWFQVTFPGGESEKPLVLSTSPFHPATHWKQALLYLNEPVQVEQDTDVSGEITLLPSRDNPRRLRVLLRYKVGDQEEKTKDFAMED

As usually defined, the IC50 is the concentration that gives 50% inhibition. Higher therefore signals weaker potency in that assay. A word on the inhibition: it is the relative decrease from the control value, in per cent. For the compound `C=CC(=O)Nc1cccc(-c2c[nH]cc2CN(C)CCN)c1`, in data set [1], the Ratio amounted to 8.3 ×10⁴ /M/s. The compound also showed an IC50 in data set [2] of 3 µM. In addition, the Activity entry in data set [3] is listed as “Non-Toxic”. The inhibition in data set [4] and in data set [5] was greater than 90% throughout. For the same compound, the inhibition entry in data set [6] is “inactive”.
